Reference: PubChem BioAssay AID2378 (NMMLSC, 2010)

Biological target: Cell division control protein 42 homolog (Homo sapiens) (UniProt P60953)
Test: compound effect on Cdc42 GTP saturation binding, late-stage follow-up, mechanism study for Ras-family GTPase inhibitor project, biochemical, EDTA buffer, varying GTP (AID 2378)
Settings: GST-Cdc42 beads, BODIPY-GTP binding, flow cytometry
In short: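 Test system: GST-Cdc42 on glutathione beads / Quantity: 4 µM GST-Cdc42 for bead loading / Doses: 10 µM compound, single dose / Times: 4 °C overnight capture, 2 min pre-incubation / Technique: flow cytometry measurement of bead-associated BODIPY-GTP fluorescence / Read-out basis: Bmax and Kd from one-site binding fit / Controls: DMSO vehicle reference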

Cell division control protein 42 homolog (Homo sapiens), sequence (P60953 whole entry, looked up): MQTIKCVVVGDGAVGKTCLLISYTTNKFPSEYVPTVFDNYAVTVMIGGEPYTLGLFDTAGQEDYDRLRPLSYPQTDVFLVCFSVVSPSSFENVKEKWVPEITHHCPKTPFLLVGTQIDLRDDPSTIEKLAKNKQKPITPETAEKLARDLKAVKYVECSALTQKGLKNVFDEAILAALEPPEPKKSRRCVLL

Bmax with compound (at 10 µM, stronger effect = lower value): 19800
Kd (measured here: GTP Kd with compound): 46.4 nM
SMILES: COc1ccc(C2CC(c3ccccc3)=NN2c2ccc(S(N)(=O)=O)cc2)cc1 (configuration not stated)
